Screening data from PubChem.
Shown is part of a subset that was picked to be rich in hits.
Insulin prom act – TRM-6 insulin promoter activation; activation, % at 2 µM; TRM-6 cells, insulin promoter eGFP reporter, imaging; plate-scaled: unstimulated 0, stimulated control 100; actives 0.81% (n = 130,000);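 active means activation at 2 µM above a set limit, confirmed on inspection of the cell images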;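 further: share of cells whose green reporter signal exceeds an intensity cutoff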
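material = TRM-6 human fetal islet cells, insulin promoter–eGFP reporter | input = 1,000 TRM-6 cells seeded per well | benchmarks = stimulated versus unstimulated wells as plate controls | measured by = automated fluorescence imaging of paraformaldehyde-fixed, Hoechst-counterstained cells, green channel | schedule = compound exposure 48 h, 37 °C | reagent = tamoxifen at 0.75 µM added at seeding for reporter induction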
Starred values were filed as active, the others as inactive.

SMILES	Insulin prom act
CCC(C)(C)NC(=O)C(c1ccccc1)N(Cc1cccs1)C(=O)Cn1nnc2ccccc21 (stereo not given)	-5
Cc1cc(OCC(=O)N2CCOCC2)cc2oc(=O)c3ccccc3c12	424*
COc1ccccc1Oc1coc2c(CN3CCN(C)CC3)c(O)ccc2c1=O	8
CC(=O)Nc1cc(ON=C(C)C)cc([N+](=O)[O-])c1	193
COc1cccc2cc(C(C)N(CCCN3CCOCC3)C(=S)Nc3ccc(C)cc3)oc12 (stereo not given)	-6
O=C(Nc1c2c(nc3ccccc13)CCCC2)c1cccc([N+](=O)[O-])c1	380*
CCC(=O)N1CCN=C1SCc1ccc(Cl)cc1	493*
COc1ccc(CCNC(=O)c2cc(S(=O)(=O)N3CCC4(CC3)OCCO4)ccc2F)cc1OC	0
Nc1nc(N)nc(COc2ccccc2)n1	-8
CCOc1ccccc1NC(=O)C1CCN(C(=O)NCc2ccccc2)CC1	-7
CC(=O)c1ccc(N2CCN(S(=O)(=O)c3cccc(S(=O)(=O)N4CCOCC4)c3)CC2)cc1	-4
Cc1ccc(C2C(C#N)=C(N)Oc3c2sc2ccccc32)o1 (stereo not given)	-8
C=CCN(Cc1nc(-c2ccc(OC)c(OC)c2)oc1C)C1CCS(=O)(=O)C1 (stereo not given)	-7
COc1ccc(C(C)C)cc1S(=O)(=O)n1ccnc1C	7
Cc1ccc(C(=O)COC(=O)c2c(C)cc(=O)oc2C)cc1[N+](=O)[O-]	0
Cc1ccc2c(c1)C=CC(C)(C)S2(=O)=O	-3
O=C(CC1Sc2ccccc2NC1=O)c1ccc(Br)cc1 (stereo not given)	8
Oc1ccc(CN2CCN(Cc3ccccc3)CC2)c2cccnc12	-50
CN(CCc1ccccn1)C(=S)NC(=O)c1ccco1	0
O=S(=O)(c1ccccc1F)N1CCN(Cc2nc3ccccc3[nH]2)CC1	-2
Cc1ccc(N2C(=O)c3ccc(N)cc3C2=O)cc1C	0
O=C1c2cccc3c(N4CCCCC4)ccc(c23)C(=O)N1c1ccc(Cl)cn1	-5
O=C(OCc1ccccc1)N1CCOCCOCCN(C(=O)OCc2ccccc2)CCOCCOCC1	0
COCCNC(=O)C(c1c[nH]c2ccccc12)N(C(=O)c1snc(C(N)=O)c1N)c1cccc(OC)c1 (stereo not given)	-8
CCOC(=O)CCC(=O)N1CCOCCOCCN(C(=O)CCC(=O)OCC)CCOCCOCC1	0
SMILES	Insulin prom act
CCC(C)NS(=O)(=O)c1ccc(OCC(=O)Nc2ccc(F)cc2F)cc1 (stereo not given)	462*
O=C1c2ccccc2C(=O)N1CC(O)CNc1ccc(Br)cc1 (stereo not given)	-72
CN(C)C=Nc1c(Br)cc(Br)c2nonc12	203*
CC(C)C(=O)NC(NC(=S)Nc1cccc2cccnc12)C(Cl)(Cl)Cl (stereo not given)	9
O=C(NCc1cccs1)c1csc2ccccc12	-1
CC1CCCCC1NC(=S)NC(=O)c1ccccc1Br (stereo not given)	0
O=C(CNS(=O)(=O)c1ccc(Br)cc1)N1CCN(c2ccc(F)cc2)CC1	354
Cc1ccc(-c2nnc(Sc3nc4ccccc4o3)c3ccccc23)cc1	590*
c1ccc(CN2CCOCC2)cc1	-9
CCn1nc(C)cc1-c1n[nH]c(=S)n1N	-7
CCOc1ccccc1N(C(=O)c1ccco1)C(C(=O)NC1CCCC1)c1cccnc1 (stereo not given)	9
COCCN(C(=O)C1CC1)c1nnc(-c2cccc(C)c2)s1	182*
COc1ccc(S(=O)(=O)NCC(c2cccnc2)N2CCN(c3ccccc3OC)CC2)cc1C (stereo not given)	186*
Cc1ccc(NC(=O)CSc2nnc(-c3cccnc3)n2CCN2CCCCC2)cc1	8
COc1ccc(NC(=S)NCCc2c(C)[nH]c3ccc(OC)cc23)cc1	9
CCN(CC)S(=O)(=O)c1cccc(C(=O)N2CC(O)CC2C(=O)O)c1 (stereo not given)	443*
O=C(c1cccn2c(=O)c3ccccc3nc12)N1CCN(Cc2ccc3c(c2)OCO3)CC1	7
CC(C)(C)NC(=O)C(OC(=O)c1cccs1)c1ccc(C#N)cc1 (stereo not given)	-3
CC(=O)c1ccc(NC(=O)Nc2ccccc2)cc1	0
O=C(N/N=C1\CC2CC=CC12)c1ccc(O)cc1 (stereo not given)	407*
CN1CCN(C(=O)C(C(=O)c2ccc(F)cc2)n2ccccc2=O)CC1 (stereo not given)	-6
O=C(Nc1c2c(nc3ccccc13)CCCC2)c1ccccc1F	-64
NS(=O)(=O)c1ccc(NC(=S)Nc2ccc(F)c(F)c2)cc1	8
CC(C)c1c(O)c2c(n(-c3ccccc3)c1=O)CCCC2	0
CCOc1ccc(C(=O)NC(=S)Nc2ccccc2N2CCC(C)CC2)cc1[N+](=O)[O-]	-7
SMILES	Insulin prom act
Cc1ccc(C=C2C(=O)c3ccccc3C2=O)s1	322*
CC(=O)Oc1ccc(N(C(C)=O)S(=O)(=O)c2cccs2)c2ccccc12	-10
Cc1ccc(OCc2nnc(SCC(=O)c3cccc([N+](=O)[O-])c3)n2C)cc1	4
C=CCn1c(=NC(=O)CN2C(=O)CCC2=O)sc2cc(S(N)(=O)=O)ccc21	0
O=C(Cn1cccc1C(=O)c1ccccc1)NCc1cccc(Cl)c1	387*
CC(/C=C/c1ccccc1)=N\NC(=O)CNC(=O)c1ccccc1Cl	-9
COCCCNC(=O)Cn1nnc(-c2ccc(NC(=O)c3ccccc3F)cc2)n1	6
O=C(COC(=O)c1cccc(C(=O)OCC(=O)NCc2ccc(F)cc2)n1)NCc1ccc(F)cc1	113
O=S(=O)(Nc1nccs1)c1ccc(Cl)cc1	-9
CN(C)CCCN(C(=O)c1ccco1)c1nc2ccc(Cl)cc2s1	0
COc1cccc(-c2nnc(SCC(=O)NCc3ccc4c(c3)OCO4)n2Cc2ccco2)c1	-4
O=C(O)C1C2C=CC3(CN(Cc4ccccn4)C(=O)C13)O2 (stereo not given)	-7
CCN(CC)CCn1c(=N)n(CC(O)c2ccco2)c2ccccc21 (stereo not given)	508*
CN(C)C(=O)COc1ccc2cc(-c3ccccc3)c(=O)oc2c1	-27
CS(=O)(=O)N(CC(=O)NCc1ccccn1)c1ccc2c(c1)OCCO2	37
CCOC(=O)c1[nH]c2ccccc2c1NC(=O)c1ccc(S(=O)(=O)N2CCCC2)cc1	2
O=C(O)C1C2C=CC(C2)C1C(=O)Nc1cccc(F)c1 (stereo not given)	-5
Cc1ccc(S(=O)(=O)CCC(=O)N2CCc3ccccc32)cc1	4
Cc1ccsc1/C=N/NC(=O)CNC(=O)c1cccc([N+](=O)[O-])c1C	8
COc1cc(C(=O)c2ccccc2)c(OC)cc1C(=O)Nc1ccc(O)cc1	-71
CCOC(=O)c1sc2nc(C)c3c(c2c1N)CC(C)(C)OC3	-9
CCOC(=O)c1ccc(-c2c(C(=O)OCC)oc3cc(O)c(CC)cc3c2=O)o1	-8
CCCOC(=O)CCCCCCCCC(O)CN1CCCCC1 (stereo not given)	0
OC(CSc1ccc(F)cc1)CN1CCN(c2ccccc2)CC1 (stereo not given)	118*
CN(C)c1oc(-c2ccc(Cl)cc2)nc1S(=O)(=O)c1ccccc1	-2
SMILES	Insulin prom act
CC(=O)Nc1ccc(S(=O)(=O)NCc2ccc(C(=O)NC(C)c3ccccc3)cc2)cc1 (stereo not given)	7
COc1ccc([N+](=O)[O-])cc1NC(=O)CCN1CCN(CCO)CC1	-7
CCCCOc1ccc(C2C(C(=O)c3ccc(C)o3)=C(O)C(=O)N2CC2CCCO2)cc1 (stereo not given)	8
CCC(C)(C)n1nnnc1C(c1ccc2ncccc2c1)N1CCN2CCCC2C1 (stereo not given)	-6
COc1ccc(CCNC2CC(=O)N(N(C)C)C2=O)cc1OC (stereo not given)	-3
CCOP(=O)(O)c1ccccc1OCCCCCOc1ccccc1P(=O)(O)OCC	3
